{"source": "PubChem BioAssay AID624466", "about": "(The Scripps Research Institute Molecular Screening Center, 2012)", "note": "Among all 360,000 compounds or so, about 5,400 (1.5%) were called active. This is one part of a sample in which actives are shown more often than they occur.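 How the source made its calls: active means inhibition above a per-plate cutoff, the mean inhibition of test compounds on that plate plus 3 SD (cut at about 49% in these data); inactive means the rest.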", "data": [{"molecular_target": "Trace amine-associated receptor 1 (Homo sapiens) (UniProt Q96RJ0)", "sequence (Q96RJ0 whole entry, looked up)": "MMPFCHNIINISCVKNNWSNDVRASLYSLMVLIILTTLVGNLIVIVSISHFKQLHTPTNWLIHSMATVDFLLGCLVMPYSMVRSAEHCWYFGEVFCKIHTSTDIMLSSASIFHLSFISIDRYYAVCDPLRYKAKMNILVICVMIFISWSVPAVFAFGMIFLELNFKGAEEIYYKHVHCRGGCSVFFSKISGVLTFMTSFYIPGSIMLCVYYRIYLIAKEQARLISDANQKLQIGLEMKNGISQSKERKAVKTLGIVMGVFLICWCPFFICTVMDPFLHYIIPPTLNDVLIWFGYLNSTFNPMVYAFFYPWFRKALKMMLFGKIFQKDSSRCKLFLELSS", "test": "blockers of beta-PEA-driven TAAR1 calcium signal – Fluo-8 calcium fluorescence, CHO RD-HGA16 cells, primary screen (AID 624466);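 further: 0% = DMSO plus EC80 beta-PEA response and 100% = DMSO alone without agonist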", "conditions": "CHO RD-HGA16 TAAR1, Fluo-8 calcium fluorescence, antagonist; at 3 µM; active compounds read high", "method_in_brief": "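test system = CHO RD-HGA16 cells bearing hTAAR1 | replication = singlicate | controls = DMSO-only wells and EC80 β-PEA-stimulated wells | reagent = EC80 β-phenethylamine stimulus | read-out basis = percent inhibition of PEA-evoked calcium signal, max/basal emission ratio | schedule = seeding 17-24 h prior, 75-min 37 °C, 30-min RT dye loading | signal = kinetic Fluo-8 calcium fluorescence measurement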", "values": [{"smiles": "O=C(C(=O)N1CCN(c2ccccc2)CC1)c1ccc2c(c1)OCO2", "inhibition": "-15% (inactive)"}, {"smiles": "COc1ccc(CCNC(=O)c2nnc(CS(=O)(=O)c3ccccc3)o2)cc1OC", "inhibition": "-2.06% (inactive)"}, {"smiles": "COc1ccc(OCCNC(=O)c2cc(C3CC3)nc3c2cnn3C(C)C)cc1", "inhibition": "48.8% (active)"}, {"smiles": "Cn1nnc(NC(=S)NC(=O)c2ccccc2)n1", "inhibition": "-35% (inactive)"}, {"smiles": "S=C(NCc1ccco1)Nc1ccc2c(c1)OCCO2", "inhibition": "-13.5% (inactive)"}, {"smiles": "O=C(NS(=O)(=O)c1cccs1)[C@H]1O[C@@H](n2ccc(=O)[nH]c2=O)[C@H](O)[C@@H]1O", "inhibition": "-23.6% (inactive)"}, {"smiles": "Cc1ccc(C)c(N2CCN(C(=O)CCCCCn3c(=S)[nH]c4ccc(N5CCOCC5)cc4c3=O)CC2)c1", "inhibition": "75% (active)"}, {"smiles": "CC(=NNC(=O)c1ccc2nc[nH]c2c1)c1ccc(Br)cc1", "inhibition": "51.9% (active)"}, {"smiles": "C=CC[C@H](CC(=O)N(CCO)Cc1ccccc1)C(=O)N[C@@H](COC(=O)[C@@H](CC=C)Cc1ccc(F)cc1)Cc1ccccc1", "inhibition": "61.4% (active)"}, {"smiles": "COC(=O)C1=C(C)N(Cc2ccccc2C(F)(F)F)C(=NCc2ccc(OC)cc2)NC1c1cccc(C(F)(F)F)c1", "note": "(stereo unspecified)", "inhibition": "4.48% (inactive)"}, {"smiles": "C=CCC[C@H](Cc1ccc(F)cc1)C(=O)OC[C@@H](NC(=O)[C@@H](CC=C)CC(=O)N[C@H](CO)Cc1ccccc1)C(C)(C)C", "inhibition": "37.2% (inactive)"}, {"smiles": "CN1CCN(C(=O)c2ccc(NC(=O)c3ccc(Br)o3)cc2)CC1", "inhibition": "-4.9% (inactive)"}, {"smiles": "C/C(=N\\NC(=O)c1cc(-c2ccc(O)cc2)nc2ccccc12)c1cccnc1", "inhibition": "-2.53% (inactive)"}, {"smiles": "c1ccc(Nc2nc(N3CCOCC3)c3ccccc3n2)cc1", "inhibition": "74.1% (active)"}, {"smiles": "O=C1c2ccccc2C(=O)N1CCC#Cc1ccc2cc(C3(O)CCCCC3)oc(=O)c2c1", "inhibition": "75.1% (active)"}, {"smiles": "CCCCN(C(=O)c1cccc(N2C(=O)c3ccccc3C2=O)c1)c1c(N)n(CCCC)c(=O)[nH]c1=O", "inhibition": "5.52% (inactive)"}, {"smiles": "CCOc1ccc(Nc2nc(Cl)nc(N3CCN(c4ccc(OC)cc4)CC3)n2)cc1", "inhibition": "56.5% (active)"}, {"smiles": "C#CCN([C@@H](C)C(=O)OCC)S(=O)(=O)c1ccc(Br)cc1F", "inhibition": "15% (inactive)"}, {"smiles": "COc1ccc(CNC(=O)C(c2ccc(O)cc2)N(Cc2ccco2)C(=O)c2snc(C(N)=O)c2N)cc1", "note": "(stereo unspecified)", "inhibition": "65% (active)"}, {"smiles": "COc1ccc(CNC(=O)CN2C(=O)c3ccccc3S2(=O)=O)cc1", "inhibition": "17.9% (inactive)"}, {"smiles": "CCOC(=O)CCCNC(=O)COC(=O)c1cc(Br)c(Br)s1", "inhibition": "-4.99% (inactive)"}, {"smiles": "Cc1ccc(NC(=O)COc2coc(CN3CCc4ccccc4C3)cc2=O)cc1Cl", "inhibition": "-6.95% (inactive)"}, {"smiles": "CC1CCCCN1C(=S)NCc1ccccc1", "note": "(stereo unspecified)", "inhibition": "-12.2% (inactive)"}, {"smiles": "COc1ccccc1NS(=O)(=O)c1ccc(C(=O)N2CCN(c3ccccc3O)CC2)cc1", "inhibition": "58.1% (active)"}, {"smiles": "Cc1ccc(C)c(S(=O)(=O)n2cnc3ccccc32)c1", "inhibition": "-29.5% (inactive)"}, {"smiles": "CCOc1ccc(N2CC(C(=O)NCc3ccccn3)CC2=O)cc1", "note": "(stereo unspecified)", "inhibition": "-11.4% (inactive)"}, {"smiles": "Cc1nc(SCC(=O)c2ccccc2)c([N+](=O)[O-])[nH]1", "inhibition": "8.14% (inactive)"}, {"smiles": "C[C@H]1CN([C@@H](C)CO)S(=O)(=O)c2ccc(-c3cccc(F)c3)cc2O[C@@H]1CN(C)C", "inhibition": "-12.6% (inactive)"}, {"smiles": "C/C(=N/Nc1ccc(Cl)cc1)c1cnnc(-c2ccccc2)n1", "inhibition": "8.2% (inactive)"}, {"smiles": "O=C(Nc1ccccc1-c1nnn(CC(=O)N2CCN(c3ccccc3)CC2)n1)c1cccs1", "inhibition": "62% (active)"}, {"smiles": "CCCCNC(=O)CCn1nc(-c2ccc(Cl)cc2)ccc1=O", "inhibition": "-14.1% (inactive)"}, {"smiles": "Cc1ccc(C2CC(c3cccc(NS(C)(=O)=O)c3)=NN2S(C)(=O)=O)cc1", "note": "(stereo unspecified)", "inhibition": "0.27% (inactive)"}, {"smiles": "Cn1c(C(=O)N2CCC(C(N)=O)CC2)cc2c(=O)n(C)c3ccccc3c21", "inhibition": "-11.2% (inactive)"}, {"smiles": "COC(=O)[C@@]1(Sc2ccc(C)cc2)CC(=O)N(c2cccc(SC)c2)[C@@H]1c1ccccc1", "inhibition": "67.8% (active)"}, {"smiles": "COc1ccc(OC)c2[nH]c(=O)c(CCNC(=O)C(C)(C)C)cc12", "inhibition": "-17% (inactive)"}, {"smiles": "Cc1cc(Br)ccc1NC(=O)c1sc2ncn(CC(=O)N3CCN(c4ccccn4)CC3)c(=O)c2c1C", "inhibition": "12% (inactive)"}, {"smiles": "CC(C)CNC(=S)Nc1ccc(F)cc1", "inhibition": "5.98% (inactive)"}, {"smiles": "C[n+]1ccc(/C=C/c2c[nH]c3ccccc23)cc1", "inhibition": "-4.64% (inactive)"}, {"smiles": "COC(=O)[C@]12CCCCC=C1N(Cc1ccc3c(c1)OCO3)C(=O)[C@H](CC(=O)NCc1cccs1)C2", "inhibition": "21.1% (inactive)"}, {"smiles": "CCOc1cc(N2CCOCC2)c(OCC)cc1NC(=O)C1=NN(c2cccc(C)c2)C(=O)CC1", "inhibition": "44.9% (inactive)"}, {"smiles": "COc1ccc(CCNCc2c(-c3ccccc3)n(C)c3ccccc23)cc1", "inhibition": "25% (inactive)"}, {"smiles": "CN(C)S(=O)(=O)c1cccc(NC(=O)COC(=O)C2(c3ccccc3F)CCCC2)c1", "inhibition": "62.5% (active)"}, {"smiles": "COc1ccc(S(=O)(=O)N2CCCCCC2)cc1C(=O)N(C)Cc1cccc(OC)c1OC", "inhibition": "3.09% (inactive)"}, {"smiles": "COc1ccc(C(=O)Oc2ccc(-c3nnco3)cc2)cc1S(=O)(=O)N1CCOCC1", "inhibition": "60.2% (active)"}, {"smiles": "O=C(NCCN1C(=O)S/C(=C\\c2cccnc2)C1=O)c1ccc(S(=O)(=O)N2CCCC2)cc1", "inhibition": "49.1% (active)"}, {"smiles": "CCCCCCCCN1C(=O)[C@@H](CC(=O)NCc2ccccc2)C[C@@]2(C(=O)OC)C1=C[C@H](C(C)(C)C)O[C@@H]2C", "inhibition": "-4.61% (inactive)"}, {"smiles": "COC(=O)c1ccc2nc(-c3cccc(Br)c3)c(Cc3ccccc3C(F)(F)F)n2c1", "inhibition": "-12.6% (inactive)"}, {"smiles": "COC(=O)C1(C(=O)OC)C/C=C\\CN(S(=O)(=O)c2ccccc2[N+](=O)[O-])CCC1", "inhibition": "-2.45% (inactive)"}, {"smiles": "O=C(NCc1ccccc1)[C@H]1CCCN1C(=O)[C@@H]1CCCN1C(=O)c1ccc(Cl)cc1Cl", "inhibition": "-4.49% (inactive)"}, {"smiles": "CC(=O)C[C@@H]1OC[C@H](C)N1S(=O)(=O)c1ccc(C)cc1", "inhibition": "-22.5% (inactive)"}, {"smiles": "Cn1cccc1C(=O)NNC(=O)COc1ccc(Br)cc1", "inhibition": "8.71% (inactive)"}, {"smiles": "O=c1oc2ccccc2c(=O)c2ccccc12", "inhibition": "3.02% (inactive)"}, {"smiles": "COc1ccccc1NC(=O)COC(=O)c1ccccc1SCC(=O)N1CCCC1", "inhibition": "-8.15% (inactive)"}, {"smiles": "COc1ccc(C(=O)C(OP(=O)(OC)OC)c2ccccc2OC)cc1", "note": "(stereo unspecified)", "inhibition": "-8.05% (inactive)"}, {"smiles": "COc1ccc(NC(=O)c2cc(-c3cc(OC)c(OC)c(OC)c3)nc3ccccc23)c(OC)c1", "inhibition": "3.05% (inactive)"}, {"smiles": "CCN(CC(=O)NC1CCS(=O)(=O)C1)S(=O)(=O)c1ccccc1", "note": "(stereo unspecified)", "inhibition": "-18% (inactive)"}, {"smiles": "Nc1nc2c(Br)ccc(Br)c2cc1C(=O)NCCc1ccccc1", "inhibition": "-14% (inactive)"}, {"smiles": "COc1ccc(C(=O)Nc2ccc(C(=O)NCC3CCCO3)cc2)c(OC)c1OC", "note": "(stereo unspecified)", "inhibition": "-23% (inactive)"}, {"smiles": "CCc1ccc(NC(=O)Nc2ccncc2)cc1", "inhibition": "6.77% (inactive)"}, {"smiles": "CSCCC(C(=O)NC(C)(C)C)n1c(-c2ccccc2)nc2ccccc21", "note": "(stereo unspecified)", "inhibition": "-24.9% (inactive)"}, {"smiles": "CN(C)c1ccc(/C=C2\\NC(=S)N(Cc3ccccc3)C2=O)cc1", "inhibition": "74.3% (active)"}, {"smiles": "COc1cc(OC)c(N2CC(C(=O)Nc3cc(Cl)ccc3N3CCOCC3)CC2=O)cc1Cl", "note": "(stereo unspecified)", "inhibition": "6.19% (inactive)"}, {"smiles": "CC(=NNC(N)=O)c1ccc(Cl)c(-n2cccc2)c1", "inhibition": "-7.84% (inactive)"}, {"smiles": "O=C(O)CC/C(=N\\NC(=O)c1ccc(F)cc1)c1ccc(Br)cc1", "inhibition": "3.38% (inactive)"}, {"smiles": "O=C(Nc1cccc(S(=O)(=O)N2CCCCC2)c1)c1cncc(Br)c1", "inhibition": "28.2% (inactive)"}, {"smiles": "COc1ccc(NC(=O)C2=CC(c3ccc(OC)c(OC)c3)=NS(=O)(=O)N2C)cc1", "inhibition": "52.3% (active)"}, {"smiles": "CCCCn1nnnc1C1(C)CCC(=O)N1Cc1ccc(OC)c(OC)c1", "note": "(stereo unspecified)", "inhibition": "-1.16% (inactive)"}, {"smiles": "O=C(Nc1ccccc1)c1nnsc1S(=O)(=O)c1ccc(Cl)cc1", "inhibition": "59.8% (active)"}, {"smiles": "CSc1ccc(Oc2cccc3c2S(=O)(=O)N([C@H](C)c2ccccc2)C[C@@H](COCc2ccccc2)O3)cc1C", "inhibition": "5.23% (inactive)"}, {"smiles": "Fc1ccccc1C(c1nnnn1Cc1ccc2c(c1)OCO2)N1CCN(Cc2ccccc2)CC1", "note": "(stereo unspecified)", "inhibition": "8.62% (inactive)"}, {"smiles": "CC1CN(S(=O)(=O)c2ccc(C(=O)Nc3sccc3C(N)=O)cc2)CC(C)O1", "note": "(stereo unspecified)", "inhibition": "9.54% (inactive)"}, {"smiles": "Cc1ccc(-c2noc(CNC(=O)c3ccoc3C)n2)cc1", "inhibition": "-42.9% (inactive)"}, {"smiles": "COc1ccc2c(c1)C(SCC(=O)NCc1ccccc1)CC(C)(C)O2", "note": "(stereo unspecified)", "inhibition": "13% (inactive)"}, {"smiles": "Oc1ccccc1N1CCN(c2ncnc3sc(-c4ccccc4)cc23)CC1", "inhibition": "58.6% (active)"}, {"smiles": "Cc1cccc(N(C(=O)c2csnn2)C(C(=O)NCc2ccccc2)c2ccncc2)c1", "note": "(stereo unspecified)", "inhibition": "-12.4% (inactive)"}, {"smiles": "CCOC(=O)C1(C)CCCN(C(=O)c2ccc(N(C)C)cc2)C1", "note": "(stereo unspecified)", "inhibition": "-13.8% (inactive)"}, {"smiles": "Cc1ccc(CC2(C)C(=O)Nc3ccc(OC(F)(F)F)cc32)cc1", "note": "(stereo unspecified)", "inhibition": "-5.18% (inactive)"}, {"smiles": "Cc1ccc(CNC(=O)c2cc(-c3ccccc3C)n(CC3CC(c4cccc([N+](=O)[O-])c4)=NO3)n2)cc1", "note": "(stereo unspecified)", "inhibition": "7.96% (inactive)"}, {"smiles": "COCCNC(=S)N(C)[C@H]1C[C@H]2c3[nH]c4ccccc4c3CCN2C[C@H]1[C@H](C)O", "inhibition": "-4.21% (inactive)"}, {"smiles": "CC[C@@H]1CCCCc2ccccc2[C@@H](C(=O)C[C@H](O)CC(C)=O)OC1=O", "inhibition": "13.4% (inactive)"}, {"smiles": "CCOc1ccccc1NC(=S)NC(=O)CCc1ccccc1", "inhibition": "-0.27% (inactive)"}, {"smiles": "COc1cccc(N2CCN(C(=O)Nc3ccc4c(c3)NC(=O)CO4)CC2)c1", "inhibition": "11.5% (inactive)"}, {"smiles": "CCCCNc1c(-c2cccc(Sc3ccc(OC)cc3)c2)nc2ccccn12", "inhibition": "87.9% (active)"}, {"smiles": "O=C(COc1ccc(Cl)cc1)Nc1ccccc1CO", "inhibition": "4.17% (inactive)"}, {"smiles": "CCCNS(=O)(=O)c1ccc(CCC(=O)N2CCCC2)cc1", "inhibition": "-0.2% (inactive)"}, {"smiles": "CCn1cc(CCC(=O)NCc2ccc(F)cc2)c2ccccc21", "inhibition": "8.18% (inactive)"}, {"smiles": "CCCNC(=O)c1cc2c(c(-c3cccc(-c4ccc(C#N)cc4)c3)n1)[C@@H](CCO)N(C(=O)CC)C2", "inhibition": "-3.02% (inactive)"}, {"smiles": "COc1ccc(SSc2ccc(OC)cc2C(=O)O)c(C(=O)O)c1", "inhibition": "-9.02% (inactive)"}, {"smiles": "Cc1ccc2oc(=O)ccc2c1", "inhibition": "2.03% (inactive)"}, {"smiles": "CN(C)c1ccc(C=NCCc2ccc(S(N)(=O)=O)cc2)cc1", "inhibition": "-1.3% (inactive)"}, {"smiles": "CCn1cc(/C=C2/SC(=S)NC2=O)c(C)n1", "inhibition": "-4.35% (inactive)"}]}]}
